High-throughput results as filed in PubChem.
Compounds with a hit are over-represented: about 1.8% of the library has one in this group of screens.
CHRM4 PAM = positive allosteric modulators of human muscarinic M4 receptor | P08173 | CHO-K1 hM4/Gqi5, Fluo-8 calcium fluorescence, ACh EC20; 0% = ACh EC20, 100% = maximal ACh | activation, % at 3 µM | hit rate 0.4% among 360,000 | AID 624126;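 active means activation above its plate's cutoff, the mean activation of sample wells plus 3 SD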
Target sequence (P08173 whole entry, looked up): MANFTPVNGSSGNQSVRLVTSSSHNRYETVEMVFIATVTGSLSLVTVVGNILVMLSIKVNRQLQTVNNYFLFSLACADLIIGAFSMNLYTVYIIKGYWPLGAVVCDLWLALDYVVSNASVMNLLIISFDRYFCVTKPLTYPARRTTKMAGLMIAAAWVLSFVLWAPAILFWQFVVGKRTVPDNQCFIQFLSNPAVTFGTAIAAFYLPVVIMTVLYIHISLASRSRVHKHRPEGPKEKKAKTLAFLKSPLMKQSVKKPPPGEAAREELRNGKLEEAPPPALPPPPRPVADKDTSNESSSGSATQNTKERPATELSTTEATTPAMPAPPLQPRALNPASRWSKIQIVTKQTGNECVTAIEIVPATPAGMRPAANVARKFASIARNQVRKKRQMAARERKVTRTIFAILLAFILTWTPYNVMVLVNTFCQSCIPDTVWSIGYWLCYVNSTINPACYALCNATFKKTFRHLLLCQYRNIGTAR
CHRM4 antagonist = blocks acetylcholine activation of human M4 receptor; CHO-hM4 cells, ACh EC80, Fluo-8 calcium fluorescence; AID 624125; inhibition, % at 3 µM; hit rate 0.73% among 360,000; P08173;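 active means inhibition above its plate's cutoff, the mean inhibition of sample wells plus 3 SD, cut at about 27% in these data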;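 further: 0% = acetylcholine EC80 with DMSO and 100% = DMSO without agonist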
CHRM5 antagonist = antagonists of human muscarinic M5 receptor (CHRM5). P08912. CHO-hM5 cells, Fluo-8 calcium fluorescence, ACh EC80. inhibition, % at 3 µM. hit rate 0.59% among 360,000;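 active means inhibition above a per-plate cutoff, the mean of that plate's test compounds plus 3 SD, cut at about 27% in these data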;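 further: 0% = acetylcholine EC80 with DMSO and 100% = DMSO without agonist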
CHRM4 agonist = CHRM4 agonism in calcium assay | P08173 | activation, % at 3 µM | hit rate 0.14% among 360,000 | CHO-K1 hM4/Gqi5, Fluo-8 calcium fluorescence; vehicle 0%, full acetylcholine response 100% | AID 624127;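 active means activation above the run mean over all test wells plus 3 SD, cut at about 32% in these data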;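 further: peak over basal fluorescence ratio per well then scaled between controls; 0% = DMSO wells and 100% = acetylcholine at EC100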
CHRM5 PAM = potentiates acetylcholine response at human M5 receptor; P08912; CHO-K1 hM5, Fluo-8 calcium, ACh EC20 PAM; 0% = ACh EC20, 100% = ACh EC100; activation, % at 3 µM; hit rate 0.3% among 360,000; AID 624038;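 active means activation above the run cutoff, the mean activation of all test compounds plus 3 SD, cut at about 18% in these data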
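System: CHO-K1 cell line with stable human muscarinic M5 receptor expression | Also added: EC20 acetylcholine as agonist stimulus | Compound: One concentration, 3 µM final (nominal) | Timing: Fluo-8 loading 80 min at 37 °C plus 30 min room temperature | Measured by: Fluo-8 calcium dye fluorescence, kinetic read | Read-out basis: % activation, ACh-normalized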
CHRM5 agonist = agonists of human muscarinic M5 receptor (CHRM5). P08912. CHO-K1 hM5 cells, Fluo-8 calcium fluorescence; 0% DMSO wells, 100% maximal acetylcholine response. activation, % at 3 µM. hit rate 0.19% among 360,000;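 active means activation above the run's mean over test compounds plus 3 SD, cut at about 23% in these data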;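 further: signal is peak over basal fluorescence ratio across the kinetic read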
Active calls of the source: *; ! = not active in a repeat.

SMILES	CHRM4 PAM	CHRM4 antagonist	CHRM5 antagonist	CHRM4 agonist	CHRM5 PAM	CHRM5 agonist
COc1ccc(NC(=O)Cn2cnc3sc(C)c(S(=O)(=O)N4CCN(C)CC4)c3c2=O)cc1OC	11	3	3	0	6	1
CCCN1C2=C(C(=O)CC(C)(C)C2)C(c2ccc(F)cc2)C2=C1c1ccccc1C2=O (centres undefined)	30*	-4	-4	-1	11	0
O=C(CSc1ccc2nnc(CCNC(=O)c3ccccc3)n2n1)NCc1ccco1	-1	2	28*	0	-7	-6
CCOc1ccc(NS(=O)(=O)c2ccc(NC(=S)NC(=O)C(C)C)cc2)cc1	0	0	6	7	1	12
COc1ccc2[nH]c3c(c2c1)CCN1C(=O)C(CC(=O)NC/C=C(\C)CCC=C(C)C)C[C@H](C(=O)N2CCOCC2)[C@@]31CCC1CCCC1 (some centres undefined)	13	-8	-5	0	-2	2
O=C(Cn1ncc2c([nH]c3ccccc32)c1=O)NCCc1ccccc1	19*	0	-5	1	12	0
COCCN(C(=O)COC(=O)c1ccc(Cl)nc1)c1c(N)n(Cc2ccccc2)c(=O)[nH]c1=O	5	-10	-4	1	5	-2
CCOc1ccc(N(CC(=O)NCCc2ccccc2)C(=O)c2csnn2)cc1	16*	-29	4	2	-5	-2
C=CCn1c(C)c(C(C)=O)c(N2CCN(c3ccccc3)CC2)nc1=S	-21	30*	5	1	-13	-7
COC(=O)C1CC2=C(CCCC2=O)N(Cc2ccccc2)C1=O (centres undefined)	3	-11	-1	0	-6	-2
CC1(c2ccc(Cl)cc2)NC(=O)N(CC(=O)N2CCN(C(=O)c3cccs3)CC2)C1=O (centres undefined)	-6	10	-2	1	1	0
CC(=O)CC(=O)Nc1ccc(Nc2ccccc2)cc1	-12	30*	-1	2	-2	0
NC(=O)CC(NC(=O)Cc1cccc2ccccc12)c1ccc(NCCOc2ccccc2)c([N+](=O)[O-])c1 (centres undefined)	28*	5	6	2	1	1
COc1ccc(-c2nc3ccc(N4CCCC4)cc3c(=O)[nH]2)cc1OC	4	-11	-7	2	19*	-5
CN1CCc2cccc3c2[C@H]1Cc1ccc(O)c(O)c1-3	-19	81*!	27	3	-18	0
Cc1nn2c(=O)c3c4c(sc3nc2n1-c1ccccc1)COC(C)(C)C4	1	3	3	0	5	4
CCS(=O)(=O)c1ccc(O)c(NC(=O)CC2(CC(=O)O)CCCC2)c1	10	-10	-15	1	19*	7
O=C(O)/C=C/C(=O)NCc1ccccn1	7	-11	1	1	21*	1
CC(=O)n1cc([C@H]2C=C(C(N)=O)O[C@@H](OCc3ccc(CO)cc3)C2)c2ccccc21	-7	16	13	34*	-28	29*
COC(=O)c1cc2n(n1)CCN(Cc1ccc(F)cc1)C2=O	5	6	-13	0	7	1
COc1cccc(/C=C2\SC(=S)N(CCCC(=O)N(CCO)c3ccccc3)C2=O)c1	-8	5	15	10	-6	-4
CNc1nc2cc([N+](=O)[O-])c([N+](=O)[O-])cc2nc1NC	-9	13	30*	18	-14	11
Cc1cccc(CCN2C(Nc3ccccc3)=NC[C@@H]2CC(C)C)c1	-23	59*	15	137*	-43	58*
O=C(CCNS(=O)(=O)c1ccc(OC(F)(F)F)cc1)NCCc1c[nH]c2ccccc12	-6	11	15	11	-11	3
CC(=NNC(=O)c1ccncc1)c1ccc2ccccc2c1O	-13	11	19	57*	-48	194*
SMILES	CHRM4 PAM	CHRM4 antagonist	CHRM5 antagonist	CHRM4 agonist	CHRM5 PAM	CHRM5 agonist
Cc1cc(NCCCCCCCNc2cc(C)nc3cc([N+](=O)[O-])ccc23)c2ccc([N+](=O)[O-])cc2n1	-10	43*	18	2	-19	-11
Cc1ccccc1Cn1c(C)c(C(=O)NCc2cccc(Cl)c2)sc1=O	-6	-9	6	6	-7	1
O[C@@H]1CN(Cc2ccc(-n3cccn3)cc2)CC[C@H]1N1CCN(c2ccccc2F)CC1	-9	13	19	11	-14	-8
C=CCn1c(SCC(=O)c2[nH]c(C)c(C(=O)OCC)c2C)nc2scc(-c3ccc(OC)c(OC)c3)c2c1=O	-3	3	-2	1	2	-1
CCCCn1nnnc1C(c1cccc2ccccc12)N1CCN(C/C=C/c2ccccc2)CC1 (centres undefined)	-17	84*	96*	1	-23	-6
C[C@H](CO)N1C[C@H](C)[C@H](CN(C)C(=O)OCc2ccccc2)OCc2cnnn2CCCC1=O	0	7	1	0	1	0
COc1ccccc1NS(=O)(=O)c1cccc(C(=O)N2CCN(Cc3ccc4c(c3)OCO4)CC2)c1	4	-10	8	1	-7	3
O=C(C[C@H]1C/C=C\C[C@H](Cc2ccc(F)cc2)C(=O)O[C@@H](c2ccccc2)CNC1=O)N[C@H](CO)Cc1ccccc1	8	3	16	39*	-2	12
CC(=O)N1N=C(c2ccc(C)cc2)OC1c1ccc(Br)cc1 (centres undefined)	-6	-1	-24	-1	3	2
COc1ccc(-c2nc3ccccn3c2NCc2ccc3c(c2)OCO3)cc1	-11	6	10	8	-35	-6
CC(=C/c1ccccc1)/C=N/NC(=O)c1cccs1	-1	-3	3	-1	-5	-5
CCOC(=O)/C(=C/C=C1\Sc2cc(OCC)c(OCC)cc2N1CC)C(C)=O	-9	12	36*	18	-23	147*
CCN(CC)c1ccc(C2C(C(=O)OC)=C(C)NC(C)=C2C(=O)OC)cc1	-18	14	8	0	-17	-8
CC(C)N(CC#CCC(O)(c1ccccc1)c1ccccc1)C(C)C	-27	22	9	2	-18	-7
COc1ccccc1-c1cnc(C(O)c2cc(C)c(OC)c(C)c2)[nH]1 (centres undefined)	2	3	9	8	-2	3
CCOc1ccccc1NC(=O)C(OC(=O)c1ccc(CC)cc1)c1ccccc1 (centres undefined)	6	-24	1	0	-2	-3
CCCCN(C1CCS(=O)(=O)C1)S(=O)(=O)c1ccc(OC)cc1 (centres undefined)	-3	3	1	1	-3	0
Cc1cc(-n2[nH]c(C)c(C)c2=O)nc(-c2ccccc2O)n1	9	2	42*	9	37*	0
O=C(Nc1ccc2c(c1)OCO2)N1CCN(Cc2ccco2)CC1	5	-8	7	1	0	-1
O=C(Nc1cccc(Cl)c1)Nc1csc([N+](=O)[O-])c1	6	19	28*	15	-26	2
NNC1=N[C@H]2CS(=O)(=O)C[C@H]2S1	24*	-5	-2	1	9	-1
